Measured values published in ChEMBL document CHEMBL1153046, “Synthesis and antitumor activity of substituted triazolo[4,3-a]pyrimidin-6-sulfonamide with an incorporated thiazolidinone moiety” (2009).

How the values were obtained:
Assay type in all cases: functional
HCT-116 = test: Growth inhibition of human HCT116 cells after 48 hrs by sulforhodamine B assay; details: HCT-116, 48 h
Summary of the method: (§1)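 NCI 60-cell-line panel. Cells are grown in RPMI1640 with 5% fetal calf serum and 2 mM L-glutamine, seeded at a density set by growth characteristics, and preincubated 24 h. Compound is tested at a minimum of five concentrations at 10-fold dilution, with 48 h continuous exposure. Viability is read by sulforhodamine B protein assay. GI50, TGI and LC50 come from dose-response curves.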

A549 = test: Growth inhibition of human A549 cells after 48 hrs by sulforhodamine B assay; details: A549, 48 h; summary of the method: as §1
SK-MEL-5 = test: Growth inhibition of human SK-MEL-5 cells after 48 hrs by sulforhodamine B assay; details: SK-MEL-5, 48 h; summary of the method: as §1
HCC 2998 = test: Growth inhibition of human HCC2998 cells after 48 hrs by sulforhodamine B assay; details: HCC 2998, 48 h; summary of the method: as §1
UACC-62 = test: Growth inhibition of human UACC62 cells after 48 hrs by sulforhodamine B assay; details: UACC-62, 48 h
Summary of the method: (§2)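 NCI 60-cell-line panel (nine cancer types), with cells grown in RPMI1640 plus 5% fetal calf serum and 2 mM L-glutamine. Cells are seeded at a density that depends on the line and preincubated 24 h. Compounds are then applied at a minimum of five 10-fold dilutions over a 5-log range with 48 h continuous exposure. Viability is read by SRB protein assay, and GI50 is derived from dose-response curves in units of 10^-5 M.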

BT-549 = test: Growth inhibition of human BT549 cells after 48 hrs by sulforhodamine B assay; details: BT-549, 48 h; summary of the method: as §1
SK-MEL-2 = test: Growth inhibition of human SK-MEL-2 cells after 48 hrs by sulforhodamine B assay; details: SK-MEL-2, 48 h; summary of the method: as §1
NCI-H460 = test: Antiproliferative activity against human NCI-H460 cells assessed as cell growth at 100 uM after 48 hrs by alamar blue assay; details: NCI-H460, 48 h, read-out: Activity
Summary of the method: (§3)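 NCI three-cell-line primary screen. Cells are seeded and preincubated in microtiter plates. Compound is added at a single 10^-4 M concentration and cultures are incubated 48 h. The end-point is read with alamar blue. Results are given as percent growth relative to untreated control cells.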

MCF7 [1] = test: Growth inhibition of human MCF7 cells after 48 hrs by sulforhodamine B assay; details: MCF7, 48 h; summary of the method: as §1
PC-3 = test: Growth inhibition of human PC3 cells after 48 hrs by sulforhodamine B assay; details: PC-3, 48 h; summary of the method: as §1
MCF7 [2] = test: Antiproliferative activity against human MCF7 cells assessed as cell growth at 100 uM after 48 hrs by alamar blue assay; details: MCF7, 48 h, read-out: Activity; summary of the method: as §3
HT-29 = test: Growth inhibition of human HT-29 cells after 48 hrs by sulforhodamine B assay; details: HT-29, 48 h; summary of the method: as §1
NCI-H23 = test: Growth inhibition of human NCI-H23 cells after 48 hrs by sulforhodamine B assay; details: NCI-H23, 48 h; summary of the method: as §1
HOP-62 = test: Growth inhibition of human HOP62 cells after 48 hrs by sulforhodamine B assay; details: HOP-62, 48 h; summary of the method: as §1
NCI/ADR-RES = test: Growth inhibition of human NCI/ADR-RES cells after 48 hrs by sulforhodamine B assay; summary of the method: as §1
KM12 = test: Growth inhibition of human KM12 cells after 48 hrs by sulforhodamine B assay; details: KM12, 48 h; summary of the method: as §1
LOX IMVI = test: Growth inhibition of human LOXIMVI cells after 48 hrs by sulforhodamine B assay; summary of the method: as §1
MDA-MB-231 = test: Growth inhibition of human MDA-MB-231 cells after 48 hrs by sulforhodamine B assay; details: MDA-MB-231, 48 h; summary of the method: as §1
SNB-19 = test: Growth inhibition of human SNB19 cells after 48 hrs by sulforhodamine B assay; details: SNB-19, 48 h; summary of the method: as §2
OVCAR-8 = test: Growth inhibition of human OVCAR8 cells after 48 hrs by sulforhodamine B assay; details: OVCAR-8, 48 h; summary of the method: as §1
K562 = test: Growth inhibition of human K562 cells after 48 hrs by sulforhodamine B assay; details: K562, 48 h; summary of the method: as §1
SR = test: Growth inhibition of human SR cells after 48 hrs by sulforhodamine B assay; summary of the method: as §2
EKVX = test: Growth inhibition of human EKVX cells after 48 hrs by sulforhodamine B assay; summary of the method: as §1
DU-145 = test: Growth inhibition of human DU145 cells after 48 hrs by sulforhodamine B assay; details: DU-145, 48 h; summary of the method: as §1
[3] = Growth inhibition of human Hs 578T cells after 48 hrs by sulforhodamine B assay; summary of the method: as §1
A498 = test: Growth inhibition of human A498 cells after 48 hrs by sulforhodamine B assay; details: A498, 48 h; summary of the method: as §1
M14 = test: Growth inhibition of human M14 cells after 48 hrs by sulforhodamine B assay; details: M14, 48 h; summary of the method: as §1
UO-31 = test: Growth inhibition of human UO31 cells after 48 hrs by sulforhodamine B assay; details: UO-31, 48 h; summary of the method: as §2
U-251 = test: Growth inhibition of human U251 cells after 48 hrs by sulforhodamine B assay; details: U-251, 48 h; summary of the method: as §2
TK-10 = test: Growth inhibition of human TK10 cells after 48 hrs by sulforhodamine B assay; details: TK-10, 48 h; summary of the method: as §2
SF-268 = test: Growth inhibition of human SF268 cells after 48 hrs by sulforhodamine B assay; details: SF-268, 48 h; summary of the method: as §1
[4] = read-out: LC50 (the source's name)

COc1ccc(/C=N/c2nc3[nH]nc(C)n3c(=O)c2S(=O)(=O)NN2C(=O)C(CN3CCN(C)CC3)SC2c2cccs2)cc1 (stereo unspecified)
GI50 (HCT-116): 1.01 µM | LC50 (concentration killing 50% of cells) (HCT-116): > 100 µM | TGI (HCT-116): 20 µM | GI50 (A549): 3.65 µM | TGI (A549): > 100 µM | GI50 (SK-MEL-5): 0.72 µM | TGI (SK-MEL-5): 7.11 µM | CC50 (SK-MEL-5; [4]): > 100 µM | GI50 (HCC 2998): 1.34 µM | LC50 (HCC 2998): > 100 µM | TGI (HCC 2998): 16.8 µM | GI50 (UACC-62): 1.47 µM | TGI (UACC-62): > 100 µM | CC50 (UACC-62; [4]): > 100 µM | GI50 (BT-549): 11.3 µM | TGI (BT-549): > 100 µM | GI50 (SK-MEL-2): 5.55 µM | LC50 (concentration killing 50% of cells) (SK-MEL-2): > 100 µM | TGI (SK-MEL-2): > 100 µM | growth at 100 µM (NCI-H460): 24% | GI50 (MCF7 [1]): 5.8 µM | TGI (MCF7 [1]): > 100 µM | GI50 (PC-3): 2.89 µM | LC50 (concentration killing 50% of cells) (PC-3): > 100 µM | TGI (PC-3): 40 µM | growth at 100 µM (MCF7 [2]): 46% | GI50 (HT-29): 1.96 µM | GI50 (NCI-H23): 1.16 µM | TGI (NCI-H23): 9.11 µM | GI50 (HOP-62): 1.7 µM | LC50 (HOP-62): > 100 µM | TGI (HOP-62): > 100 µM | GI50 (NCI/ADR-RES): 1.5 µM | TGI (NCI/ADR-RES): 6.98 µM | GI50 (KM12): 3.02 µM | GI50 (LOX IMVI): 2.16 µM | TGI (LOX IMVI): > 100 µM | GI50 (MDA-MB-231): 3.25 µM | LC50 (50% lethal concentration) (MDA-MB-231): > 100 µM | TGI (MDA-MB-231): 42.2 µM | GI50 (SNB-19): 7.14 µM | TGI (SNB-19): > 100 µM | GI50 (OVCAR-8): 3.53 µM | TGI (OVCAR-8): 40.5 µM | GI50 (K562): 2.87 µM | LC50 (K562): 68.2 µM | TGI (K562): 6.75 µM | GI50 (SR): 0.79 µM | LC50 (concentration killing 50% of cells) (SR): 13.1 µM | TGI (SR): 3.03 µM | GI50 (EKVX): 39.7 µM | TGI (EKVX): > 100 µM | GI50 (DU-145): 5.22 µM | LC50 (concentration giving 50% net cell kill) (DU-145): > 100 µM | TGI (DU-145): > 100 µM | GI50 [3]: 3.05 µM | LC50 (concentration killing 50% of cells) [3]: > 100 µM | TGI [3]: > 100 µM | GI50 (A498): 0.5 µM | LC50 (concentration giving 50% net cell kill) (A498): > 100 µM | TGI (A498): 3.2 µM | GI50 (M14): 1.36 µM | LC50 (concentration killing 50% of cells) (M14): > 100 µM | TGI (M14): > 100 µM | GI50 (UO-31): 5.36 µM | LC50 (UO-31): > 100 µM | TGI (UO-31): > 100 µM | GI50 (U-251): 2.51 µM | LC50 (U-251): > 100 µM | TGI (U-251): > 100 µM | GI50 (TK-10): 5.9 µM | LC50 (TK-10): > 100 µM | TGI (TK-10): > 100 µM | GI50 (SF-268): > 100 µM | TGI (SF-268): > 100 µM | CC50 (SF-268; [4]): > 100 µM
